Source: ChEMBL document CHEMBL1145523, “Genetic targeting of the kinase activity of the Met receptor in cancer cells” (Proc Natl Acad Sci U S A, 2007)
Activity calls are given as the source filed them.

Assays:
[1] = test system: DLD-1; experiment: Reduction of proliferation in human DLD1 KD1 cell carrying inactive MET kinase at 2.5 uM by ATP-based assay; format: functional
How it was run: (§1)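 Parental DLD1 and two independent MET-KD clones seeded at equal density in 96-well plates and given 2.5 μM inhibitor. Cell number measured as ATP-based luminescence (RLU). Mean of triplicates ± SD.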

[2] = biological target: Mitogen-activated protein kinase 14 (Homo sapiens) (UniProt Q16539); experiment: Inhibition of human p38-alpha phosphorylation in DLD1 cells at 2.5 uM; format: cell-based; conditions: DLD-1
Sequence of Mitogen-activated protein kinase 14 (Homo sapiens) (Q16539 whole entry): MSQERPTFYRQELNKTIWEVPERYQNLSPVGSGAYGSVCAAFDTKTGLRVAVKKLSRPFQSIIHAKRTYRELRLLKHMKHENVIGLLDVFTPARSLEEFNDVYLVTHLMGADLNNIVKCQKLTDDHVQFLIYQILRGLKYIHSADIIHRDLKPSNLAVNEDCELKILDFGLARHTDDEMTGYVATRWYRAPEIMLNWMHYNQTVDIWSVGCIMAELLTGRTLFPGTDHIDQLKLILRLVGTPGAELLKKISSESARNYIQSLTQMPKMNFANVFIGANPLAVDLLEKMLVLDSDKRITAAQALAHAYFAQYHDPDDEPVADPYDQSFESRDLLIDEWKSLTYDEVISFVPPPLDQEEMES
How it was run: (§2)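 Parental or MET-KD DLD1 cells held 16 h with or without 2.5 μM inhibitor, then lysed. Phosphorylation read on a human phospho-MAPK antibody array following the kit instructions. Dot signals quantified by densitometry and normalized to untreated WT DLD1 cells (set to 1). Significance by two-tailed Student's t test against WT untreated cells.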

[3] = test system: DLD1 KD; experiment: Inhibition of human p70s6K phosphorylation in DLD1 KD cells carrying inactive MET kinase at 2.5 uM; format: cell-based; how it was run: as §2
[4] = biological target: Mitogen-activated protein kinase 14 (Homo sapiens) (UniProt Q16539); experiment: Inhibition of human p38-alpha phosphorylation in DLD1 KD cells carrying inactive MET kinase at 2.5 uM; format: cell-based; how it was run: as §2
[5] = test system: DLD-1; experiment: Reduction of proliferation in human DLD1 KD2 cell carrying inactive MET kinase at 2.5 uM by ATP-based assay; format: functional; how it was run: as §1
[6] = test system: DLD-1; experiment: Reduction of proliferation in human DLD1 cells at 2.5 uM by ATP-based assay; format: functional, cell-based; how it was run: as §1
[7] = test system: DLD1 KD; experiment: Inhibition of human MSK phosphorylation in DLD1 KD cells carrying inactive MET kinase at 2.5 uM; format: cell-based; how it was run: as §2
[8] = biological target: T1, c-Jun N-terminal kinase, JNK (Homo sapiens) (UniProt P45983+P53779+P45984); experiment: Inhibition of human JNK phosphorylation in DLD1 KD cells carrying kinase inactive MET at 2.5 uM; format: cell-based; how it was run: as §2
[9] = biological target: T1, c-Jun N-terminal kinase, JNK (Homo sapiens); experiment: Inhibition of human JNK phosphorylation in DLD1 cells at 2.5 uM; format: cell-based; conditions: DLD-1; how it was run: as §2
[10] = test system: DLD-1; experiment: Inhibition of human MSK phosphorylation in DLD1 cells at 2.5 uM; format: cell-based; how it was run: as §2
[11] = test system: DLD-1; experiment: Inhibition of human p70s6K phosphorylation in DLD1 cells at 2.5 uM; format: cell-based; how it was run: as §2

Measured: Activity

Cc1[nH]c(/C=C2\C(=O)Nc3ccc(S(=O)(=O)N(C)c4cccc(Cl)c4)cc32)c(C)c1C(=O)N1CCN(C)CC1
active: [1] | [2] | [3] | [4] | [5] | [6] | [7] | [8] | [9] | [10] | [11]
